This is an account of results in ChEMBL document CHEMBL1148495, “Racemic and chiral sulfoxides as potential prodrugs of the COX-2 inhibitors Vioxx and Arcoxia” (Bioorg Med Chem Lett, 2006).

Converted amounts (≈) assume the structure as drawn.

Series [1] addresses T1, Prostaglandin G/H synthase 2 (Homo sapiens, UniProt P35354).
T1 sequence (P35354 whole entry): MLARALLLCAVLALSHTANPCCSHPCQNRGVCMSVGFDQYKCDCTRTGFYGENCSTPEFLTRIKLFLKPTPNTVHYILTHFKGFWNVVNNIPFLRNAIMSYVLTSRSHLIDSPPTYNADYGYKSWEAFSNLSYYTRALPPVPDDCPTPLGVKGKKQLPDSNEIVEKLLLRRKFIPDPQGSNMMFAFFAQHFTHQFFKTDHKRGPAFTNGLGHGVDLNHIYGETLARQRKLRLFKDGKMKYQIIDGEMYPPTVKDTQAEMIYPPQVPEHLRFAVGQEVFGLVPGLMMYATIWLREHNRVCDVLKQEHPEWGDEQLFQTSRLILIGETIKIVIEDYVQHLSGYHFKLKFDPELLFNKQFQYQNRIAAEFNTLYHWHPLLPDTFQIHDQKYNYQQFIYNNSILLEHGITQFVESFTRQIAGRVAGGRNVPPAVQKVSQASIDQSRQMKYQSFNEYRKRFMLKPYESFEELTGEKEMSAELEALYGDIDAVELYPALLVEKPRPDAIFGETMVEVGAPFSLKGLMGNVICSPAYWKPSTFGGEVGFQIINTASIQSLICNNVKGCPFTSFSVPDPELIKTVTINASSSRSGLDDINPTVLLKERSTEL
As to the kind of experiment: Inhibition of COX2 in human whole blood. In kind it is tissue-based.

Series [2] concerns Liver microsomes. As to the kind of experiment: Stability in human liver microsomes. In kind it is ADME, Microsome. The essentials: (§1)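 Compound at 5 µM was incubated with human or rat liver microsomes (1 mg/mL microsomal protein) for 30 min at 37 °C. Result is given as % metabolism.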
On the technique in general: Liver microsomes are vesicles of endoplasmic reticulum, rich in cytochrome P450 enzymes.

In series [3] the test system is Liver microsomes. The series can be described thus: Stability in rat liver microsomes. In kind it is ADME, Microsome. The method in brief: as §1
Series [4] can be described thus: Solubility in SGF at pH 1.8. It is filed as physicochemical.
Series [5] in a line: Solubility in PBS at pH 7.2. It is filed as physicochemical.
Series [6] deals with Rattus norvegicus. As to the kind of experiment: Inhibition of adjuvant-induced arthritis in Wistar rat at 0.3 mg/kg, po. It is filed as functional. The method in brief:
(§2)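 Adjuvant-induced arthritis in male Wistar rats, therapeutic protocol. Compounds were given orally once daily for 7 days, starting on day 14 after arthritis induction. Paw edema was measured 24 h after the last dose and expressed as % inhibition.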

Series [7] has as its system Rattus norvegicus. The series can be described thus: Inhibition of yeast-induced pyresis in Wistar rat at 1 mg/kg, po. It is filed as functional. The essentials: (§3)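 Yeast-induced pyresis, an acute model run as a therapeutic protocol. Compounds were given as a single oral dose. Temperature was recorded at 1 h intervals from 1 to 5 h after dosing and expressed as % inhibition.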

Series [8] in a line: Cmax in Wistar rat at 1 mg/kg, po. More on the design: dose 1 mg/kg, route oral. The following applies: in vivo. It is filed as ADME, organism-based. The essentials:
(§4)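 Male Wistar rats given a single oral dose of 1 mg/kg as a suspension in 0.5% methylcellulose with 0.1% Tween 80. Plasma levels of sulfoxide prodrug and sulfone parent were followed over time. Cmax, tmax and AUC0-t are reported as means (n = 2–3) with SD.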

Series [9] can be described thus: Tmax in Wistar rat at 1 mg/kg, po. In kind it is ADME, organism-based. On the set-up: dose 1 mg/kg, route oral. The following applies: in vivo. The method in brief:
as §4

A short description of series [10]: AUC(0-t) in Wistar rat at 1 mg/kg, po. It is filed as ADME, organism-based. On the set-up: dose 1 mg/kg, route oral. As to conditions: plasma. The method in brief:
as §4

For series [11], the system named is Rattus norvegicus. As to the kind of experiment: Cmax for parent compound after prodrug dosing in Wistar rat at 1 mg/kg, po. In kind it is ADME, organism-based. On the set-up: dose 1 mg/kg, route oral. The following applies: in vivo. The method in brief: as §4
Series [12] has as its system Rattus norvegicus. As to the kind of experiment: Tmax for parent compound after prodrug dosing in Wistar rat at 1 mg/kg, po. It is filed as ADME, organism-based. More on the design: dose 1 mg/kg, route oral. As to conditions: in vivo. The method in brief: as §4
The subject of series [13] is Rattus norvegicus. The series can be described thus: AUC(0-t) for parent compound after prodrug dosing in Wistar rat at 1 mg/kg, po. In kind it is ADME, organism-based, Plasma. On the set-up: dose 1 mg/kg, route oral. The following applies: in vivo. The method in brief:
as §4

Series [14] deals with T2, Prostaglandin G/H synthase 2 (Homo sapiens) (UniProt P35354).
T2 sequence (whole entry): T1 sequence (P35354 whole entry)
The series can be described thus: Inhibition of COX2 in human whole blood at 10 uM. In kind it is tissue-based.

In series [15] the test system is Rattus norvegicus. The series can be described thus: Inhibition of adjuvant-induced arthritis in Wistar rat at 1 mg/kg, po. In kind it is functional. The essentials: as §2
For series [16], the system named is Rattus norvegicus. The series can be described thus: Inhibition of yeast-induced pyresis in Wistar rat at 3 mg/kg, po. It is filed as functional. The method in brief:
as §3

As to `Cc1ccc(-c2ncc(Cl)cc2-c2ccc([S@+](C)[O-])cc2)cn1`, the half-inhibitory concentration (IC50) (in general, the concentration that inhibits the measured activity by half) in series [1] turned out to be 3.5 µM. In addition, the Stability with Liver microsomes [2] was 2%; with Liver microsomes [3], 17%.
`CS(=O)(=O)c1ccc(C2=C(c3ccccc3)C(=O)OC2)cc1` [ROFECOXIB]: the Stability with Liver microsomes [3] is given as 38%. Further, the solubility (in general, the dissolved amount per volume that the medium holds) was found to be 16 µg/mL (≈ 50.9 µM) in series [4] and 15 µg/mL (≈ 47.7 µM) in series [5]. Also, the inhibition in vivo (commonly how much of the control response was suppressed) at 0.3 mg/kg with Rattus norvegicus [6] amounted to 41%. Moreover, in the series with Rattus norvegicus [7], 1 mg/kg produced 48% inhibition in vivo. Besides, in series [8], the Cmax (commonly the peak of the concentration-time curve) came out at 237 ng/mL. In addition, the Tmax (in general, the time from dosing to the highest level) in series [9] came to 24 min. The AUC(0-t) – broadly, the area under the concentration-time curve up to a stated or last time point – in series [10] was found to be 531 ng·h/mL.
`C[S+]([O-])c1ccc(C2=C(c3ccccc3)C(=O)OC2)cc1` (stereo not drawn): in [1], 4.93 µM corresponded to half-maximal inhibition (IC50). Moreover, the Stability amounted to 5% with Liver microsomes [2] and 35% in the series with Liver microsomes [3]. In addition, the figures for the solubility in [4] and in series [5] were 717 µg/mL (≈ 2400 µM) and 537 µg/mL (≈ 1800 µM), respectively. Moreover, in the series with Rattus norvegicus [6], the inhibition in vivo at 0.3 mg/kg was 72%. In addition, the inhibition in vivo at 1 mg/kg with Rattus norvegicus [7] worked out at 56%. Further, the Cmax worked out at 334 ng/mL in [8] and 468 ng/mL with Rattus norvegicus [11]. Also, the time to peak (Tmax) in [9] came out at 18 min; in the series on Rattus norvegicus [12], 24 min. The AUC (commonly the area under the concentration-time curve, a measure of exposure) in the series with Rattus norvegicus [13] is 979 ng·h/mL. Moreover, the AUC(0-t) in series [10] was 318 ng·h/mL.
For `Cc1ccc(-c2ncc(Cl)cc2-c2ccc([S@@+](C)[O-])cc2)cn1`, the figures for the Stability in the series on Liver microsomes [2] and with Liver microsomes [3] were 5% and 26%, respectively. Moreover, in series [14], the inhibition – broadly, the change of the read-out against control, counted positive when it falls – came out at 24.4%.
Turning to `C[S@@+]([O-])c1ccc(C2=C(c3ccccc3)C(=O)OC2)cc1`, the Stability in the series on Liver microsomes [2] worked out at 1%; with Liver microsomes [3], 49%.
As for `Cc1ccc(-c2ncc(Cl)cc2-c2ccc(S(C)(=O)=O)cc2)cn1` [ETORICOXIB], the Stability in the series on Liver microsomes [2] worked out at 4%; in the series on Liver microsomes [3] it was 6%. In addition, the solubility in [4] is above 1000 µg/mL; in series [5] it was 104 µg/mL (≈ 290 µM). Moreover, in the series on Rattus norvegicus [15], the inhibition in vivo at 1 mg/kg is 60%. This compound also displayed an inhibition in vivo at 3 mg/kg with Rattus norvegicus [16] of 81%. For the same compound, the Cmax in series [8] turned out to be 427 ng/mL. The Tmax in series [9] was 18 min. In series [10], this compound had an AUC(0-t) of 1660 ng·h/mL.
In turn, `Cc1ccc(-c2ncc(Cl)cc2-c2ccc([S+](C)[O-])cc2)cn1` (stereo not drawn) gave an IC50 in [1] of 3.7 µM. The Stability with Liver microsomes [2] was 6%; with Liver microsomes [3] it was 21%. Besides, the solubility in [4] and in [5] was above 1000 µg/mL throughout. Also, in the series with Rattus norvegicus [15], the inhibition in vivo at 1 mg/kg amounted to 67%. At 3 mg/kg the inhibition in vivo with Rattus norvegicus [16] was 49%. For the same compound, the Cmax in series [8] was found to be 133 ng/mL; in the series with Rattus norvegicus [11] it was 254 ng/mL. The Tmax in [9] was 36 min; in the series on Rattus norvegicus [12], 18 min. Moreover, the AUC with Rattus norvegicus [13] is 803 ng·h/mL. The AUC(0-t) in series [10] is 578 ng·h/mL.
Consider `C[S@+]([O-])c1ccc(C2=C(c3ccccc3)C(=O)OC2)cc1`, for which the Stability worked out at 4% with Liver microsomes [2] and 40% in the series on Liver microsomes [3].
